pEC50, pIC50: −log10 of the molar value. Calls of active or inactive are those of the source.
How the values were obtained:
[1] = target: Serine/threonine-protein kinase pim-3 (Homo sapiens, UniProt Q86V86); experiment: Inhibition of human PIM3 using RSRHSSYPAGT as substrate in presence of [gamma-33P]-ATP
[2] = target: Death-associated protein kinase 1 (Homo sapiens, UniProt P53355); experiment: Activation of human DAPK1 using KKLNRTLSFAEPG as substrate in presence of [gamma-33P]-ATP
[3] = target: Albumin (Bos taurus, UniProt P02769); experiment: Binding affinity to bovine serum albumin by tryptophan quenching based HTS assay; assay type: ADME
Sequence of Albumin (P02769 whole entry): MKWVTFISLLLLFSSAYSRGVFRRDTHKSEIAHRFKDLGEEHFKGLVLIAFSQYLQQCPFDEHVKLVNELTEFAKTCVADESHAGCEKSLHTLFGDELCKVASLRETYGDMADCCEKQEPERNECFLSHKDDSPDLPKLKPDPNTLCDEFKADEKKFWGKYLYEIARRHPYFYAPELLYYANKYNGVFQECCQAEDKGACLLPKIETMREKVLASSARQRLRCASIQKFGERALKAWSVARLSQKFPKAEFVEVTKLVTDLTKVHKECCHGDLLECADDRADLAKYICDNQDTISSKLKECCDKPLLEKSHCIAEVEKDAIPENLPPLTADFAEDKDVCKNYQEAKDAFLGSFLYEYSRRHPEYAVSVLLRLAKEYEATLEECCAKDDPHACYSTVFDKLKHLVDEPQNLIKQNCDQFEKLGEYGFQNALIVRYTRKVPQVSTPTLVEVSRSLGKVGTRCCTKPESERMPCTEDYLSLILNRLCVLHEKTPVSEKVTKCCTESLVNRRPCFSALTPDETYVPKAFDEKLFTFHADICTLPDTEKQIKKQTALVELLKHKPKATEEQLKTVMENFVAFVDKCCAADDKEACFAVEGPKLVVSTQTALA
In short: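 Bovine serum albumin binding screened in HTS format by quenching of intrinsic BSA tryptophan fluorescence, Ex/Em 280/340 nm; IC50 derived from the quenching response.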

[4] = organism: Danio rerio; experiment: Induction of morphological changes in 6 hrs post fertilized zebra fish embryo assessed as defect in notochord development up to 200 uM by microscopic method; assay type: functional
In short: (§1)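 Embryos staged and placed in 12-well plates in E3 medium with 1% DMSO within 6 hpf, ~30 embryos per well. Continuous exposure from 6–30 hpf at varied concentrations up to 200 uM. For the timing window, 100 uM exposure began at different developmental times and all embryos were scored at 30 hpf. Notochord, somite and tail phenotypes were scored by microscopy.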

[5] = organism: Danio rerio; experiment: Induction of morphological changes in 6 hrs post fertilized zebra fish embryo assessed as defect in tail musculature by measuring downward c-bend of body axis up to 200 uM by microscopic method; assay type: functional; in short: as §1
[6] = organism: Homo sapiens; experiment: Substrate activity at P-gp in human […] cells assessed as intracellular rhodamine123 accumulation at 50 uM after 2 hrs by fluorescence-based HTS assay; assay type: cell-based
In short: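 MDA-MB-231 breast cancer cells in 96-well plates were pretreated with compound for 2 h, then intracellular rhodamine 123 accumulation was measured by fluorescence (Ex/Em 485/528). Verapamil at 20 uM served as positive control.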

[7] = organism: Danio rerio; experiment: Induction of morphological changes in 30 hrs post fertilized zebra fish embryo assessed as defect in notochord development up to 200 uM by microscopic method; assay type: functional; in short: as §1
[8] = organism: Danio rerio; experiment: Induction of morphological changes in 30 hrs post fertilized zebra fish embryo assessed as defect in tail musculature by measuring downward c-bend of body axis up to 200 uM by microscopic method; assay type: functional; in short: as §1
[9] = organism: Danio rerio; experiment: Induction of morphological changes in 6 to 14 hrs post fertilized zebra fish embryo assessed as defect in notochord development at 100 uM by microscopic method; assay type: functional; in short: as §1
[10] = organism: Danio rerio; experiment: Induction of morphological changes in 6 to 14 hrs post fertilized zebra fish embryo assessed as defect in somite development at 100 uM by microscopic method; assay type: functional; in short: as §1
[11] = organism: Danio rerio; experiment: Induction of morphological changes in 22 hrs post fertilized zebra fish embryo at 100 uM by microscopic method; assay type: functional; in short: as §1
[12] = organism: Danio rerio; experiment: Induction of morphological changes in 14 hrs post fertilized zebra fish embryo assessed as defect in notochord development at 100 uM by microscopic method; assay type: functional; in short: as §1
[13] = organism: Danio rerio; experiment: Induction of morphological changes in 14 hrs post fertilized zebra fish embryo assessed as defect in somite development at 100 uM by microscopic method; assay type: functional; in short: as §1
[14] = organism: Danio rerio; experiment: Toxicity in 6 to 30 hrs post fertilized zebra fish embryo assessed as death at 200 uM by microscopic method; conditions: zebrafish
In short: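 Staged zebrafish embryos placed in 12-well plates in E3 embryo medium within 6 hpf and exposed from 6 to 30 hpf in E3 with 1% DMSO, with or without compound, ~30 embryos per group (at most 30 per well). Wells were inspected under a dissecting microscope, and death was scored as loss of embryonic structure.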

[15] = organism: Danio rerio; experiment: Induction of morphological changes in 30 to 48 hrs post fertilized zebra fish embryo by microscopic method; assay type: functional
[16] = target: Serine/threonine-protein kinase pim-1 (Homo sapiens) (UniProt P11309); experiment: Inhibition of human PIM1 using KKRNRTLTK as substrate in presence of [gamma-33P]-ATP
Sequence of Serine/threonine-protein kinase pim-1 (Homo sapiens) (P11309 whole entry, looked up): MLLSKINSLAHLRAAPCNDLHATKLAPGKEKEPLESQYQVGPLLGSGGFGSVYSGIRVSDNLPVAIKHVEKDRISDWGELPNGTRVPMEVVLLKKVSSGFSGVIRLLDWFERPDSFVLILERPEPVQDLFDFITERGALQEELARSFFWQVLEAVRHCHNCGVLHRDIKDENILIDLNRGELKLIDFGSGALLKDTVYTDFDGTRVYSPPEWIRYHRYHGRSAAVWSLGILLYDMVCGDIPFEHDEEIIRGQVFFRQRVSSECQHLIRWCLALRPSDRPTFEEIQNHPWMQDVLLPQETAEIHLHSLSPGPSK

[17] = target: Serine/threonine-protein kinase pim-2 (Homo sapiens) (UniProt Q9P1W9); experiment: Inhibition of human PIM2 using RSRHSSYPAGT as substrate in presence of [gamma-33P]-ATP
Sequence of Serine/threonine-protein kinase pim-2 (Homo sapiens) (Q9P1W9 whole entry, looked up): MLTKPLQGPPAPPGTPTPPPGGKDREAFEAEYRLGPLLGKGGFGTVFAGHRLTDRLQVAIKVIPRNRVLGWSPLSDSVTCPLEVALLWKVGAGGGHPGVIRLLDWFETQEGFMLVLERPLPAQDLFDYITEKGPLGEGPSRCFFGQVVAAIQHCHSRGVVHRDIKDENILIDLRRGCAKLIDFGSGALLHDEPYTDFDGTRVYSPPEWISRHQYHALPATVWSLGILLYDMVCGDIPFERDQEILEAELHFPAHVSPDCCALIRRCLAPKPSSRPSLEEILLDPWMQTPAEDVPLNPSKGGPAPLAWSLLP

[18] = target: Death-associated protein kinase 2 (Homo sapiens) (UniProt Q9UIK4); experiment: Activation of human DAPK2 using KKLNRTLSFAEPG as substrate in presence of [gamma-33P]-ATP
Sequence of Death-associated protein kinase 2 (Homo sapiens) (Q9UIK4 whole entry, looked up): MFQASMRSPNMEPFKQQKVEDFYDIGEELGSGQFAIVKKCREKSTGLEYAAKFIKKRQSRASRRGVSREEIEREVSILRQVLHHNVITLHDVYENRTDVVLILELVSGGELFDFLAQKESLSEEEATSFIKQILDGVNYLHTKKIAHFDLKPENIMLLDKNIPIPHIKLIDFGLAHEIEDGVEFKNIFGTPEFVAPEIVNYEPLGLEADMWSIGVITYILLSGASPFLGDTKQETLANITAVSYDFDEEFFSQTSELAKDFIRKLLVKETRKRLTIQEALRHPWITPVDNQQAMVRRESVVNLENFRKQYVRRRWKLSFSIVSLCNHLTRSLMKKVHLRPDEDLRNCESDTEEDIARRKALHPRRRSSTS

[19] = target: Death-associated protein kinase 3 (Homo sapiens) (UniProt O43293); experiment: Activation of human DAPK3 using KKLNRTLSFAEPG as substrate in presence of [gamma-33P]-ATP
Sequence of Death-associated protein kinase 3 (Homo sapiens) (O43293 whole entry, looked up): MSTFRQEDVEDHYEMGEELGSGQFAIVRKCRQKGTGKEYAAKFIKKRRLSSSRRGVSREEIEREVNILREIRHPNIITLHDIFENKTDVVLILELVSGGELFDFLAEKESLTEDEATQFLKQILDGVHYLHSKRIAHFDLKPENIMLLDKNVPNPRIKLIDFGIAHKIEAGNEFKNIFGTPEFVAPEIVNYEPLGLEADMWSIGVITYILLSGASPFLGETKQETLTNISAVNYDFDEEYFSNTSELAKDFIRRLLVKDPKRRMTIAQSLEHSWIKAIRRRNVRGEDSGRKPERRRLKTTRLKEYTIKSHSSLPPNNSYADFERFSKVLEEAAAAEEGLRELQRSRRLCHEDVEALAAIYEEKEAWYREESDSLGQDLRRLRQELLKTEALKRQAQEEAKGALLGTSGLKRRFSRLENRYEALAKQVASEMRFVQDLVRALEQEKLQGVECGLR

Sequence of Death-associated protein kinase 1 (P53355 whole entry): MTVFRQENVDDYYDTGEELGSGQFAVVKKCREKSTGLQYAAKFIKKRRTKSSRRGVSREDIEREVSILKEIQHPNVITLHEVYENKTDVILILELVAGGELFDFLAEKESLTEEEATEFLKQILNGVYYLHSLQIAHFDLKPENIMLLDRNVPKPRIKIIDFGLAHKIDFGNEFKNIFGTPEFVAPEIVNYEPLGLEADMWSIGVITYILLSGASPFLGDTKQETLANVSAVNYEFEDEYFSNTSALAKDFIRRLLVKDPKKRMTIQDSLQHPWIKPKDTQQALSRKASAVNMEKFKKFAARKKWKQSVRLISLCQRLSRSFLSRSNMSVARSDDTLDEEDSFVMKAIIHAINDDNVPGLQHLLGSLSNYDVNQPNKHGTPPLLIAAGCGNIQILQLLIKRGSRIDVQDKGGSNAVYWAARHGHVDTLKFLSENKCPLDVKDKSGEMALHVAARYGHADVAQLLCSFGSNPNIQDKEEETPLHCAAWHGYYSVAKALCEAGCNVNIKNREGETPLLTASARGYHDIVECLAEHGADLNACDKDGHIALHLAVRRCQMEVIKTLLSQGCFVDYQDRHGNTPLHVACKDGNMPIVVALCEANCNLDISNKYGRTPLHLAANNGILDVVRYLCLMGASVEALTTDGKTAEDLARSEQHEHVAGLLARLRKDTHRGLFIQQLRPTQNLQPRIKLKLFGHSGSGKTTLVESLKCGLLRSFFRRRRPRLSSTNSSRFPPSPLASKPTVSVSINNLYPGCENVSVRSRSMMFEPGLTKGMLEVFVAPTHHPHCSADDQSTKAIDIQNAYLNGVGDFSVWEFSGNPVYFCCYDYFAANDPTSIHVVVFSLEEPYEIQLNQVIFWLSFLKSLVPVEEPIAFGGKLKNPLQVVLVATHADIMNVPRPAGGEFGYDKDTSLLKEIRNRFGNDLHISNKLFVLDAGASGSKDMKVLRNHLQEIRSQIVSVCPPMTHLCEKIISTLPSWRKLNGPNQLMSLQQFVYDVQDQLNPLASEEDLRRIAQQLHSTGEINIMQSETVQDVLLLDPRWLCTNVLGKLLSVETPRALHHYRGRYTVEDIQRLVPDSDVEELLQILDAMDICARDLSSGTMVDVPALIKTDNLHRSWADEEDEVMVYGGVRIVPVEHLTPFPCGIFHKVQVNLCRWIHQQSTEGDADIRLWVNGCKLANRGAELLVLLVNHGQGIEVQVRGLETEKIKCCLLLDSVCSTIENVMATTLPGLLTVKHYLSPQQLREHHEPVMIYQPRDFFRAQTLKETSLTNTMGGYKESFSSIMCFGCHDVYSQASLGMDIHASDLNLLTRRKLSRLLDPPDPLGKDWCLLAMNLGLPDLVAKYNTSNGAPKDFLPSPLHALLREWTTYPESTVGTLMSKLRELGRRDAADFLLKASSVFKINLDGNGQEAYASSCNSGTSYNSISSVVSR

O=C(COc1cccc2ccccc12)Nc1cccc(C(=O)O)c1
Toxic: Activity [14]
inactive: Activity [6] | Activity [7] | Activity [8] | Activity [11] | Activity [12] | Activity [13] | Activity [15] | inhibition [16] | inhibition [17] | Activity [18] | Activity [19]
5.39: pIC50 [1]
4.40: pEC50 [2]
4.63: pIC50 [3]
active: Activity [4] | Activity [5] | Activity [9] | Activity [10]
